Common to all, as to format: functional
The test system of test [1] is Escherichia coli. The experiment in a line: Antimicrobial activity against Escherichia coli ATCC 9637 after 2 days by twofold serial broth dilution method. The settings on record: ATCC 9637, 48 h. The method in brief: (§1)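 ATCC strains were revived from freeze-dried stock, then grown in medium of 0.8% nutrient broth, 0.5% yeast extract and 0.1% glucose. Twofold serial broth dilution used compound in DMF (1% DMF final), with a top concentration of 800 µg/ml. Cultures were stationary for 2 days, and growth was read as turbidity at OD 660 nm. MIC was the lowest concentration with no growth.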
Background: Broth dilution looks for growth in wells or tubes with falling amounts of substance.

For test [2], the system named is Corynebacterium ammoniagenes. The experiment in a line: Antimicrobial activity against Brevibacterium ammoniagenes ATCC 6872 after 2 days by twofold serial broth dilution method. Conditions: ATCC 6872, 48 h. Put shortly: as §1
Test [3] concerns Staphylococcus aureus. Briefly: Antimicrobial activity against Staphylococcus aureus ATCC 12598 after 2 days by twofold serial broth dilution method. Conditions: ATCC 12598, 48 h. The method in brief:
as §1

The test system of test [4] is Cyberlindnera jadinii. The experiment in a line: Antimicrobial activity against Candida utilis ATCC 9226 after 2 days by twofold serial broth dilution method. Conditions: Williopsis jadinii, ATCC 9226, 48 h. The method in brief:
(§2)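 Yeasts were grown in 2.5% malt extract broth. Twofold serial broth dilution used compound in DMF (1% DMF final), with a top concentration of 800 µg/ml. After 2 days of stationary culture, turbidity was read at OD 660 nm. MIC was the lowest concentration with no growth. Checkerboard combinations with polygodial were tested at least twice per fungus.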

The subject of test [5] is Klebsiella aerogenes. The experiment in a line: Antimicrobial activity against Enterobacter aerogenes ATCC 13048 after 2 days by twofold serial broth dilution method. Conditions: ATCC 13048, 48 h. Put shortly:
as §1

For test [6], the system named is Bacillus subtilis. Briefly: Antimicrobial activity against Bacillus subtilis ATCC 9372 after 2 days by twofold serial broth dilution method. Conditions: ATCC 9372, 48 h. The method in brief:
as §1

Test [7] relates to Saccharomyces cerevisiae. Briefly: Antimicrobial activity against Saccharomyces cerevisiae ATCC 7754 after 2 days by twofold serial broth dilution method. Conditions: ATCC 7754, 48 h. Put shortly:
as §2

For test [8], the system named is Cutibacterium acnes. Briefly: Antimicrobial activity against Propionibacterium acnes ATCC 11827 after 2 days by twofold serial broth dilution method. Conditions: ATCC 11827, 48 h. Put shortly:
as §1

Test [9] has as its system Streptococcus mutans. Briefly: Antimicrobial activity against Streptococcus mutans ATCC 25175 after 2 days by twofold serial broth dilution method. The settings on record: ATCC 25175, 48 h. Put shortly: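 ATCC strain grown in 3.7% brain heart infusion broth. Twofold serial broth dilution used compound dissolved in DMF (1% DMF final), with a top concentration of 800 µg/ml. After 2 days of stationary culture, growth was read as turbidity at OD 660 nm. MIC was the lowest concentration with no growth.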

Test [10] has as its system Penicillium chrysogenum. Briefly: Antimicrobial activity against Penicillium chrysogenum ATCC 10106 after 5 days by twofold serial broth dilution method. The settings on record: ATCC 10106, 120 h. The method in brief: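 Mould was grown in 2.5% malt extract broth with shaking. Compound in DMF (1% final) was serially diluted twofold, to a maximum of 800 µg/ml. Growth was judged by eye after 5 days. MIC was the lowest concentration showing no growth.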

Test [11] has as its system Malassezia furfur. Briefly: Antimicrobial activity against Pityrosporum ovale ATCC 14521 by twofold serial broth dilution method. Put shortly:
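Medium: 1% bactopeptone, 0.5% yeast extract, 1% glucose and 0.1% corn oil. Twofold broth dilution used compound in DMF (1% final), with a top concentration of 800 µg/ml. Culture was stationary for 2 days, and growth was scored visually. MIC was the lowest concentration without growth. Checkerboard combinations with polygodial were tested at least twice.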

Test [12] has as its system Pseudomonas aeruginosa. Briefly: Antimicrobial activity against Pseudomonas aeruginosa ATCC 10145 after 2 days by twofold serial broth dilution method. Conditions: ATCC 10145, 48 h. The method in brief: as §1

What is called MIC is the lowest concentration found to suppress growth. A low value points to a more susceptible organism.

≈ marks a conversion by molar mass, not a printed value. Bounds are passed on as bounds.

With `C=CCc1ccc(O)c(OC)c1` [EUGENOL], the MIC is 400 µg/mL (≈ 2440 µM) in test [1]; 800 µg/mL (≈ 4870 µM) in [2]; 800 µg/mL (≈ 4870 µM) in [3]; 800 µg/mL (≈ 4870 µM) in test [4]; over 800 µg/mL in [5]; 400 µg/mL (≈ 2440 µM) in test [6]. For the same compound, the MIC in test [7] was 800 µg/mL (≈ 4870 µM); in test [8], 50 µg/mL (≈ 304 µM); in [9] it was 400 µg/mL (≈ 2440 µM); in test [10] it was 200 µg/mL (≈ 1220 µM); in test [11], 100 µg/mL (≈ 609 µM); in test [12] it was over 800 µg/mL.

`CC12CCC(CC1)C(C)(C)O2` [EUCALYPTOL]: the MIC in [1], in [2], in test [3], in test [4], in [5] and in [6] was over 800 µg/mL in each case. Also, the MIC in test [7] is over 800 µg/mL; in test [8], 800 µg/mL (≈ 5190 µM); in [9], over 800 µg/mL; in [10], over 800 µg/mL; in test [11], over 800 µg/mL; in [12], over 800 µg/mL.

For the compound `C=C(C)[C@H]1CC=C(C)CC1` [D-LIMONENE], the MIC was over 800 µg/mL in [1]; over 800 µg/mL in [2]; over 800 µg/mL in [3]; 200 µg/mL (≈ 1470 µM) in test [4]; over 800 µg/mL in test [5]; 800 µg/mL (≈ 5870 µM) in test [6]. Moreover, the MIC in [7] was 50 µg/mL (≈ 367 µM); in test [8], 50 µg/mL (≈ 367 µM); in [9] it was 100 µg/mL (≈ 734 µM); in [10], over 800 µg/mL; in test [11], 200 µg/mL (≈ 1470 µM); in [12] it was over 800 µg/mL.

Consider `CC(C)=CCC/C(C)=C/CO` [GERANIOL], for which the MIC in [1] was 800 µg/mL (≈ 5190 µM); in [2], 400 µg/mL (≈ 2590 µM); in test [3], 800 µg/mL (≈ 5190 µM); in test [4] it was 400 µg/mL (≈ 2590 µM); in [5], over 800 µg/mL; in [6] it was 400 µg/mL (≈ 2590 µM). Further, the MIC was 400 µg/mL (≈ 2590 µM) in [7]; 200 µg/mL (≈ 1300 µM) in test [8]; 200 µg/mL (≈ 1300 µM) in test [9]; 200 µg/mL (≈ 1300 µM) in test [10]; 100 µg/mL (≈ 648 µM) in test [11]; over 800 µg/mL in test [12].

In the case of `C=C1CC/C=C(/C)CC[C@@H]2[C@@H]1CC2(C)C` [CARYOPHYLLENE], the MIC is over 800 µg/mL in test [1]; 100 µg/mL (≈ 489 µM) in [2]; over 800 µg/mL in test [3]; over 800 µg/mL in test [4]; over 800 µg/mL in test [5]; 50 µg/mL (≈ 245 µM) in test [6]. Moreover, the MIC in test [7] is over 800 µg/mL; in test [8] it was 6.25 µg/mL (≈ 30.6 µM); in test [9], over 800 µg/mL; in test [10], over 800 µg/mL; in [11], over 800 µg/mL; in test [12], over 800 µg/mL.

As for `C/C=C/c1ccc(OC)cc1` [ANETHOLE], the MIC in test [1] was 200 µg/mL (≈ 1350 µM); in test [2], 200 µg/mL (≈ 1350 µM); in test [3], over 800 µg/mL; in test [4] it was 200 µg/mL (≈ 1350 µM); in [5] it was over 800 µg/mL; in test [6], 400 µg/mL (≈ 2700 µM). Also, the MIC is 200 µg/mL (≈ 1350 µM) in test [7]; 100 µg/mL (≈ 675 µM) in test [8]; 200 µg/mL (≈ 1350 µM) in test [9]; over 800 µg/mL in [10]; 100 µg/mL (≈ 675 µM) in test [11]; over 800 µg/mL in test [12].

With `CC1=CC[C@@H](C(C)(C)O)CC1` [ALPHA-TERPINEOL], the MIC in test [1] was 800 µg/mL (≈ 5190 µM); in [2], over 800 µg/mL; in test [3], over 800 µg/mL; in [4], 800 µg/mL (≈ 5190 µM); in [5] it was over 800 µg/mL; in test [6], 800 µg/mL (≈ 5190 µM). Besides, the MIC in [7] is 800 µg/mL (≈ 5190 µM); in test [8], 100 µg/mL (≈ 648 µM); in [9], 400 µg/mL (≈ 2590 µM); in test [10], 400 µg/mL (≈ 2590 µM); in test [11] it was 400 µg/mL (≈ 2590 µM); in test [12], over 800 µg/mL.

The record behind these values is ChEMBL document CHEMBL1159028, “Antimicrobial agents from Licaria puchuri-major and their synergistic effect with polygodial” (1992).
